This is a sample that favours compounds with a hit; in the whole collection about 1.7% have one here.
HCV core dimer: blocks dimerization of HCV core protein | inhibition, % at 5 µM | hit rate 0.33% among 300,000 | TR-FRET GST/Flag-core106 dimerization, 1536-well;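 active means inhibition above the mean of all tested compounds plus 3 SD, set per screening campaign, cut at about 45% in these data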
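Material: GST/Flag-tagged HCV core106 proteins. Incubation: 4 h, 22.5 °C incubation. Read-out basis: inhibition (%) from 671 over 617 nm ratio. Measured by: TR-FRET, excitation 340 nm, emission 617 and 671 nm.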
MEX-5 binding: C. elegans MEX-5 TCR-2 RNA binding activity; activity score (negative = inhibition of binding), % at 10 µM; Q9XUB2; MEX-5/FITC-TCR2 RNA binding, fluorescence polarization; stronger effect = lower value; hit rate 0.38% among 300,000;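 active means inhibition past about -25% in most replicates, and total fluorescence under double the plate's negative control median, limit read from the data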;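 further: 0% = DMSO and -100% = 5 µM competing unlabeled TCR2 RNA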
Target sequence (Q9XUB2 whole entry, looked up): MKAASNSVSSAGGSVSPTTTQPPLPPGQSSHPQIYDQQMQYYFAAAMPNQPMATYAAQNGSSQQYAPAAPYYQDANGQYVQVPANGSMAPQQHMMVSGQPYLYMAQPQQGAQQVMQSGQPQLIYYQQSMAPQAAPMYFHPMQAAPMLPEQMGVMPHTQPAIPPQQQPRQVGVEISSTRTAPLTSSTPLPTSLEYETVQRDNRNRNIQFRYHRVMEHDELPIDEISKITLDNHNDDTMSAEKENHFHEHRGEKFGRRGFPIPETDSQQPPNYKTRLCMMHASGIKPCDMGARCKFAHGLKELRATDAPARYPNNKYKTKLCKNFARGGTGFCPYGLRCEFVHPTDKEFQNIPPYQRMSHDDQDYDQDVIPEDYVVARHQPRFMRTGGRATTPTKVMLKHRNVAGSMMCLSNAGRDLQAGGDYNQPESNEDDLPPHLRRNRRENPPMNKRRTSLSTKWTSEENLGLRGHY
HCV NS3 hel inh: HCV NS3 helicase inhibition | AID 1800 | hit rate 0.56% among 290,000 | NS3 helicase DNA unwinding, Cy5 molecular beacon fluorescence | inhibition, % at 10.9 µM;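 active means inhibition above the mean of all tested compounds plus 3 SD, set per campaign, cut at about 35% in these data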;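 further: 0% = DMSO wells and 100% = thioflavine S control wells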
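Material: hepatitis C virus NS3 helicase domain fragment enzyme; measured by: Cy5 fluorescence, 0 and 60 min reads; control set: DMSO and thioflavine S; incubation: 60 min unwinding reaction at 25 °C after ATP addition; read-out basis: % inhibition from 60/0 min fluorescence ratio, DMSO 0%, thioflavine S 100%; repeats: singlicate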
ZTA counter: ZTA (EBV) inhibition in EBNA-1 counter-screen. P03206. ZTA-DNA binding, fluorescence polarization. inhibition, % at 11 µM. hit rate 0.15% among 320,000; in the data active means inhibition above about 33%
EBV gp42 inh: EBV gp42 inhibition; Q1HVG2; Fluorescence polarization binding assay, mP read-out; inhibition, % (tested at 21.74 µM); hit rate 0.42% among 220,000; in the data active means inhibition above about 50%
Target sequence (Q1HVG2 whole entry, looked up): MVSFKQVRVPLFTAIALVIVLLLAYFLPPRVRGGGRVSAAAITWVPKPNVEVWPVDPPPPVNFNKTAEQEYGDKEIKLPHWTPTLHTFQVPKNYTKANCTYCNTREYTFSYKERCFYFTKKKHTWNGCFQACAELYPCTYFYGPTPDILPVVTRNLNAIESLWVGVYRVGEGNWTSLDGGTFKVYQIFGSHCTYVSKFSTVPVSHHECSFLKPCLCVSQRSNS
EBNA-1 inh: blocks EBNA-1 binding to DNA; EBNA-1 DNA binding, fluorescence polarization; inhibition, % at 14.8 µM; hit rate 0.34% among 300,000; AID 1950; in the data active means inhibition above about 28%
NS3 hel confirm: confirmation of Hepatitis C virus NS3 helicase inhibitors. shares compounds with HCV NS3 hel inh. NS3 helicase DNA unwinding, Cy5 molecular beacon fluorescence. inhibition, % at 10.9 µM. hit rate 31% among 1,600;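 active means inhibition above the mean of all tested compounds plus 3 SD, cutoff set per campaign, cut at about 36% in these data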
DNA FID counter: counter-screen for HCV NS3 helicase inhibitors: DNA intercalator displacement; inhibition, % at 7.9 µM; hit rate 4% among 1,600; DNA fluorescent intercalator displacement, fluorescence; shares compounds with HCV NS3 hel inh; in the data active means inhibition above about 37%;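 further: 0% = vehicle and 100% = reference compound; higher means more displacement of ethidium bromide from the DNA hairpin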
FID counter DR: counter-screen for HCV NS3 helicase inhibitors: DNA intercalator displacement dose response | shares compounds with HCV NS3 hel inh | fluorescent intercalator displacement from DNA, fluorescence | IC50, µM | 120 tested, under 10 active | AID 2172; call rule not given here
Active calls of the source: *.

What do the screens show for `O=C1NN(c2ccccc2)C(=O)/C1=C/c1ccc(Sc2cccc3ccccc23)o1`?
HCV core dimer: 10; MEX-5 binding: -2; HCV NS3 hel inh: 53*; ZTA counter: 8; EBV gp42 inh: 0; EBNA-1 inh: 8; NS3 hel confirm: 75*; DNA FID counter: 17; FID counter DR: >79

What do the screens show for `CC(=O)c1sc(C(=O)O)c(-c2ccco2)c1-c1ccco1`?
HCV core dimer: -4; MEX-5 binding: -6; HCV NS3 hel inh: 52*; ZTA counter: 7; EBV gp42 inh: -15; EBNA-1 inh: -6; NS3 hel confirm: 36; DNA FID counter: 39*

Results for Cc1cc(C=O)c(C)n1-c1cccc(C(=O)O)c1 ?
HCV core dimer: 0; MEX-5 binding: -3; HCV NS3 hel inh: -4; ZTA counter: -6; EBV gp42 inh: 4; EBNA-1 inh: -2

Results for O=C1CC(c2ccco2)CC2=C1C=Nc1ccccc1N2 (stereo unspecified) ?
HCV core dimer: -2; MEX-5 binding: 0; HCV NS3 hel inh: 8; ZTA counter: -8; EBV gp42 inh: 11; EBNA-1 inh: -1

Results for O=C(NNC1CC(=O)N(c2ccc(Cl)cc2)C1=O)c1ccccc1Cl (stereo unspecified) ?
HCV core dimer: 1; MEX-5 binding: 2; HCV NS3 hel inh: 38*; ZTA counter: -5; EBV gp42 inh: -2; EBNA-1 inh: 4; NS3 hel confirm: -14; DNA FID counter: -6

How did Cc1cc(C)n(-c2ccc(C(=O)OCn3nnc4ccccc4c3=O)cc2)n1 do in these assays?
HCV core dimer: 11; MEX-5 binding: -1; HCV NS3 hel inh: 3; ZTA counter: 4; EBV gp42 inh: -19; EBNA-1 inh: 6

What do the screens show for `NC(=S)N/N=C/c1c(O)ccc2ccccc12`?
HCV core dimer: -11; MEX-5 binding: -2; HCV NS3 hel inh: 57*; ZTA counter: 9; EBV gp42 inh: -21; EBNA-1 inh: 2; NS3 hel confirm: 7; DNA FID counter: -1

How did O=C(NNc1nc2ccccc2s1)c1ccccc1F do in these assays?
HCV core dimer: 6; MEX-5 binding: 2; HCV NS3 hel inh: 51*; ZTA counter: -2; EBV gp42 inh: -13; EBNA-1 inh: 6; NS3 hel confirm: -6; DNA FID counter: 11

How did CO/N=C/c1ccc(N2CCN(C(=O)c3ccc(F)cc3)CC2)c([N+](=O)[O-])c1 do in these assays?
HCV core dimer: -11; MEX-5 binding: 1; HCV NS3 hel inh: 40*; ZTA counter: -10; EBV gp42 inh: -17; EBNA-1 inh: 2; NS3 hel confirm: -16; DNA FID counter: -32

What do the screens show for `O=C(Cn1ccc(NC(=O)OCc2ccccc2)nc1=O)NCc1ccc2c(c1)OCO2`?
ZTA counter: 1

Results for CCCCn1c(N)c(N(CCOC)C(=O)CCCc2cccs2)c(=O)[nH]c1=O ?
HCV core dimer: 8; MEX-5 binding: 0; ZTA counter: -8; EBNA-1 inh: -9

How did Cc1cc2oc(=O)cc(CN3CCCCC3C)c2cc1C (stereo unspecified) do in these assays?
HCV core dimer: 13; MEX-5 binding: 1; HCV NS3 hel inh: 36*; ZTA counter: -12; EBNA-1 inh: -4; NS3 hel confirm: 0; DNA FID counter: 8

How did CC(C)c1ccc(SCc2noc(C(=O)NCC3CCCO3)c2C(=O)O)cc1 (stereo unspecified) do in these assays?
HCV core dimer: -7; MEX-5 binding: -2; HCV NS3 hel inh: 41*; ZTA counter: -5; EBV gp42 inh: -16; EBNA-1 inh: 5; NS3 hel confirm: 36; DNA FID counter: -19

What do the screens show for `O=C(C[n+]1cccc2ccccc21)c1ccc(Br)cc1`?
HCV core dimer: 6; MEX-5 binding: 5; HCV NS3 hel inh: -2; ZTA counter: 0; EBNA-1 inh: 9

What do the screens show for `Cc1cccc(NC(=O)CSc2ncnc3sc(C)c(C)c23)n1`?
MEX-5 binding: 1; HCV NS3 hel inh: 6

Results for Cc1nn(CC(=O)NCCc2ccco2)c(=O)c2nn(-c3ccccc3)c(C)c12 ?
HCV core dimer: 38; MEX-5 binding: 0; HCV NS3 hel inh: 48*; ZTA counter: -4; EBNA-1 inh: 3; NS3 hel confirm: 8; DNA FID counter: -7

Results for CCCCCCCCCc1nc2sc3c(c2c(=O)n1NC(=O)c1ccccc1[N+](=O)[O-])CC(C)(C)OC3 ?
HCV core dimer: 22; MEX-5 binding: 2; HCV NS3 hel inh: 37*; ZTA counter: 2; EBV gp42 inh: -6; EBNA-1 inh: -7; NS3 hel confirm: 50*; DNA FID counter: 4; FID counter DR: >79

How did Cc1cc(C(=O)N/N=C/c2ccco2)n[nH]1 do in these assays?
HCV core dimer: -7; MEX-5 binding: 1; HCV NS3 hel inh: 12; ZTA counter: -10; EBV gp42 inh: -10; EBNA-1 inh: -7

Results for CCCOC(=O)C1[C@H]2C(=O)N(Cc3ccco3)C[C@]23C=C[C@H]1O3 (stereo partly specified) ?
HCV core dimer: 11; MEX-5 binding: -1; HCV NS3 hel inh: 40*; ZTA counter: 8; EBV gp42 inh: -15; EBNA-1 inh: -4; NS3 hel confirm: -6; DNA FID counter: -8

What do the screens show for `CC(C)Cn1c(N)c(C(=O)COC(=O)c2c(O)c(Cl)cc(Cl)c2Cl)c(=O)n(C)c1=O`?
ZTA counter: -21

Results for COc1ccc(NC(=O)CSc2nc(N)c(NC(=O)c3ccccc3F)c(=O)[nH]2)cc1 ?
HCV core dimer: 1; MEX-5 binding: -1; HCV NS3 hel inh: -15; ZTA counter: 1; EBNA-1 inh: 14

How did COc1ccc(-c2csc(NC(=O)c3nc(-c4ccccc4)oc3C)n2)cc1 do in these assays?
HCV core dimer: 19; MEX-5 binding: 3; HCV NS3 hel inh: -2; ZTA counter: -1; EBV gp42 inh: 0; EBNA-1 inh: 3

What do the screens show for `CSc1ccc(C2C(C(=O)c3ccco3)=C(O)C(=O)N2c2nnc(SC)s2)cc1` (stereo unspecified)?
HCV core dimer: 28; MEX-5 binding: -59*; HCV NS3 hel inh: 39*; ZTA counter: 4; EBNA-1 inh: 3; NS3 hel confirm: 89*; DNA FID counter: 4; FID counter DR: >79

From PubChem BioAssay
